Experimental data of several laboratories.
Protocols differ between the studies behind these lines.
CYP17A1: Steroid 17-alpha-hydroxylase/17,20 lyase (CYP17A1, Homo sapiens, UniProt P05093)
MRGPRX2: Mas-related G-protein coupled receptor member X2 (MRGPRX2, Homo sapiens, UniProt Q96LB1)

Structure (SMILES) | target | assay | setting | measurement | result
CC(=O)C1=CC[C@H]2[C@@H]3CCC4=CC(=O)CC[C@]4(C)[C@H]3CC[C@]12C | CYP17A1 | binding, absorbance |  | Kd | 540 nM
C/C(=C\[N+](=O)[O-])c1ccccc1 | OYE1 (Saccharomyces pastorianus, UniProt Q02899) | binding, absorbance |  | Kd | 170000 nM
Nc1ncc(-c2nc(N3CCOCC3)nc(N3CCOCC3)n2)c(C(F)F)n1 | Phosphatidylinositol 4,5-bisphosphate 3-kinase catalytic subunit alpha isoform (PIK3CA, Homo sapiens, UniProt P42336) | ligand displacement, TR-FRET |  | IC50 | 21.9 nM
C/C=C1\NC(=O)[C@H](C)NC(=O)[C@@H](NC(=O)[C@@H](Cc2ccc(O)cc2)NC(=O)[C@@H](NC(=O)/C(C)=C/C)C(C)C)[C@@H](C)OC(=O)[C@H](CC[S+](C)[O-])NC(=O)[C@@H](CCC(=O)O)NC1=O (stereo partly drawn) | Chymotrypsin-like elastase family member 1 (CELA1, Sus scrofa, UniProt P00772) | enzyme activity, inhibitor, absorbance |  | IC50 | 7280 nM
Cc1c(Cc2cccc(N(C)S(=O)(=O)CCCN3CCN(c4ccc(Nc5c(C(N)=O)cnc6ccc(-c7cnc8ccccc8c7)cc56)cc4C(F)(F)F)CC3)c2)c(=O)oc2cc(OC(=O)N(C)C)ccc12 | Dual specificity mitogen-activated protein kinase kinase 1 (MAP2K1, Homo sapiens, UniProt Q02750) | enzyme activity, inhibitor, mobility shift |  | IC50 | 4970 nM
CC(C)=CCc1c(O)cc2c(c1O)C(=O)C[C@@H](c1ccc(O)cc1)O2 | Cytochrome P450 1A1 (CYP1A1, Homo sapiens, UniProt P04798) | enzyme activity, inhibitor, fluorescence | 15 min, pH 7.4 | Ki | 590 nM
CC(C)C[C@H](NC(=O)[C@H](Cc1ccccc1)NC(=O)c1cnccn1)B(O)O | Cathepsin G (CTSG, Homo sapiens, UniProt P08311) | enzyme activity, inhibitor |  | IC50 | 36000 nM
CC(=O)[C@H]1CC[C@H]2[C@@H]3CCC4=CC(=O)CC[C@]4(C)[C@H]3CC[C@]12C | CYP17A1 | binding, absorbance |  | Kd | 740 nM
Cc1cc2c(cc1Br)NC(=O)/C2=N/N=C1/C(=O)Nc2cc(Br)c(C)cc21 | Glycogen synthase kinase-3 beta (GSK3B, Homo sapiens, UniProt P49841) | enzyme activity, inhibitor |  | IC50 | ~0.03 nM
CC[C@H](C)[C@H](NC(=O)[C@@H]1CCCN1C(C)=O)C(=O)N[C@@H](CCC(=O)O)C(=O)N[C@H](C(=O)N[C@@H](CS)C(=O)N[C@@H](CCSC)C(=O)N[C@@H](Cc1ccc(O)cc1)C(=O)N[C@@H](CCCNC(=N)N)C(=O)N[C@@H](CCC(=O)O)C(=O)N1CCC[C@H]1C(N)=O)C(C)C | MRGPRX2 | calcium signal, agonist |  | EC50 | > 20000 nM
CCCc1cc(C)[nH]c(=O)c1CNC(=O)c1cc(-c2ccc(N3CCN(CCCCc4cn(CCN5C(=O)\C(=C/C=C/C=C6/N(CCC(=O)OCOC(C)=O)c7ccc(C(=O)OCOC(C)=O)cc7C6(C)C)C(=O)N(CC)C5=O)nn4)CC3)nc2)cc2c1cnn2C(C)C | Histone-lysine N-methyltransferase EZH2 (EZH2, Homo sapiens, UniProt Q15910) | enzyme activity, inhibitor, radiometric |  | IC50 | 21 nM
NC(=O)[C@@H]1CCCN1C(=O)[C@H](CCC(=O)O)NC(=O)[C@@H]1CCC(=O)N1 | MRGPRX2 | calcium signal, agonist |  | EC50 | > 20000 nM
COc1cc(C(=O)N2CC[C@@H](O)[C@@H](N)C2)cc2nc(-c3cc4ccccc4n3CC3CC3)n(C)c12 | Vasopressin V1a receptor (AVPR1A, Homo sapiens, UniProt P37288) | calcium signal, antagonist, fluorescence |  | IC50 | 25100 nM
COC(=O)Nc1nc2cc(C(=O)c3ccc(F)cc3)ccc2[nH]1 | Vascular endothelial growth factor receptor 2 (KDR, Homo sapiens, UniProt P35968) | enzyme activity, inhibitor, TR-FRET |  | IC50 | 470 nM
C[C@@H](O)[C@@H]1NC(=O)[C@H](CCCCN)NC(=O)[C@H](Cc2c[nH]c3ccccc23)NC(=O)[C@H](Cc2ccccc2)NC(=O)[C@H](Cc2ccccc2)NC(=O)[C@H](CC(N)=O)NC(=O)[C@H](CCCCN)NC(=O)[C@@H](NC(=O)[C@@H]2CCCN2)CSSC[C@@H](C(=O)N[C@@H](CCCCN)C(=O)O)NC(=O)[C@H](CO)NC(=O)[C@H](CO)NC(=O)[C@H](Cc2ccccc2)NC1=O | MRGPRX2 | calcium signal, agonist |  | EC50 | 79.4 nM
